As a reminder, the IC50 is the concentration that gives 50% inhibition.

Series [1] concerns Mycobacterium tuberculosis. The series can be described thus: Activity against Mycobacterium tuberculosis H37Ra. The series is classed as functional. A digest of the protocol: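 Microbroth dilution in microtiter plates. H37Ra grown in Middlebrook 7H9 to OD650 0.4-0.6, then diluted to OD650 0.01. 100 µL of cells added to serial compound dilutions and incubated 37 °C for 8 days, growth read visually. MIC90 taken as wells with >90% growth inhibition; isoniazid positive control on every plate.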

Series [2] concerns Mycobacterium tuberculosis. The series can be described thus: Viable Mycobacterium tuberculosis in spleen of infected Mice after an 8-day drug treatment; Dose is 150 mg/kg. The series is classed as functional. A digest of the protocol:
(§1)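 C57BL/6 interferon-γ gene-depleted (GKO) mice infected by low-dose aerosol. Eight daily treatments started 18 days postinfection. At day 28, lung and spleen homogenates serially diluted onto Middlebrook 7H11 agar and incubated 4 weeks at 37 °C. CFU log-transformed and reported ±SEM; one-way Dunnett multiple-comparison ANOVA, significance at 95% confidence.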

For series [3], the target named is UDP-galactopyranose mutase (Mycobacterium tuberculosis, UniProt P9WIQ1). In words: Inhibition of Mycobacterium tuberculosis UDP-galactose mutase expressed in Escherichia coli UDP-6 [3H]- Galf. More on the design: species or system H37Rv. An outline of the steps:
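Reverse-direction radiometric Glf assay on crude soluble enzyme extract, preactivated 30 min at 37 °C in 25 mM MOPS with NADH and FAD. Each 25 µL well held MOPS pH 7.2, MgCl2, NADH, FAD, 2.3 µg protein, 20 pmol UDP-6-[3H]Galf and 1 µL DMSO. Inhibitors at 100-6.3 µM; reaction 5-20 min. Conversion read by HPLC or periodate filter-plate counting; IC50 calculated.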

Series [4] can be described thus: The protein binding is expressed as percent bound as determined by VolSurf. It counts as ADME. The note with it: read-out: Protein binding (converted).
Another series relates to Vero. The series can be described thus: Selectivity is the ratio of cytotoxicity compared to TBMIC. It counts as functional. An outline of the steps:
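Ratio of VERO cell toxicity IC50 to M. tuberculosis H37Ra MIC. VERO monolayers were exposed to 3-fold compound dilutions for 72 h, and viability was read by tetrazolium reduction at 490 nm, with untreated and SDS-lysed cells as 0% and 100%. MIC was by microbroth dilution in 7H9 (OD650 0.01 inoculum), 37 °C for 8 days, with visual 90% growth inhibition.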

Series [5] relates to Mycobacterium tuberculosis. The series can be described thus: Viable Mycobacterium tuberculosis in lungs of infected Mice after an 8-day drug treatment; Dose is 150 mg/kg. It counts as functional, Lung. A digest of the protocol: as §1
Series [6] relates to Mycobacterium tuberculosis. The series can be described thus: Viable Mycobacterium tuberculosis in spleen of infected Mice after an 8-day drug treatment; Dose is 25 mg/kg. It counts as functional. An outline of the steps:
as §1

For series [7], the system named is Mycobacterium tuberculosis. The series can be described thus: Viable Mycobacterium tuberculosis in lungs of infected Mice after an 8-day drug treatment; Dose is 25 mg/kg. The series is classed as functional, Lung. An outline of the steps:
as §1

UDP-galactopyranose mutase, sequence (P9WIQ1 whole entry): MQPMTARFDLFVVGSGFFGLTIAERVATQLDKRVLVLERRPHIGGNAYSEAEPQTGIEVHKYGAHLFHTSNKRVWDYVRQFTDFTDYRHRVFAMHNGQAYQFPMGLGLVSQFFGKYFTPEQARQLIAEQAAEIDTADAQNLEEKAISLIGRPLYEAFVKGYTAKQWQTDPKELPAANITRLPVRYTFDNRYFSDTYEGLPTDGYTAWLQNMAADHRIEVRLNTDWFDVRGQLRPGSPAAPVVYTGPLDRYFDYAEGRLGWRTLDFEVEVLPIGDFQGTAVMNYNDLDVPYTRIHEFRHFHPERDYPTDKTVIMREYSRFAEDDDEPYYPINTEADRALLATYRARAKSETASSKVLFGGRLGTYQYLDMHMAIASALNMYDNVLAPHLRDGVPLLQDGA

Regarding `COc1cccc(NC(=O)c2ccc([N+](=O)[O-])o2)c1`, the TBMIC in series [1] was 0.8 µg/mL. Also, the Activity in series [2] turned out to be 7.2 log CFU; in series [5], 8 log CFU. Besides, in series [3], the IC50 was 160 µM. Moreover, the fraction unbound in series [4] was 0.364. The Selectivity index in the series with Vero amounted to 23.3.

On to `NNC(=O)c1ccncc1` [ISONIAZID], for which the Activity is listed as 3.2 log CFU in series [6] and 5.5 log CFU in series [7].

The values are drawn from ChEMBL document CHEMBL1138787, “Synthesis and evaluation of nitrofuranylamides as novel antituberculosis agents” (J Med Chem, 2004).
